PREPL inhibitor: human PREPL enzyme inhibition. recombinant PREPL, fluorescence polarization activity-based probe. inhibition, % at 5.96 µM. 320,000 tested, 0.68% active. AID 2751; in the data active means inhibition above about 43%
IDE cell inh: inhibits human insulin-degrading enzyme in HEK cells | AID 434962 | 320,000 tested, 0.41% active | FAbetaB cleavage, fluorescence polarization | inhibition, % at 5.59 µM | P14735;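 active means percent inhibition above the average of all tested compounds plus 3 SD, set per screening campaign, cut at about 16% in these data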;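 further: IDE supplied by intact live HEK cells; FP after avidin binding of uncleaved biotin substrate so inhibition keeps polarization high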
Target sequence (P14735 whole entry, looked up): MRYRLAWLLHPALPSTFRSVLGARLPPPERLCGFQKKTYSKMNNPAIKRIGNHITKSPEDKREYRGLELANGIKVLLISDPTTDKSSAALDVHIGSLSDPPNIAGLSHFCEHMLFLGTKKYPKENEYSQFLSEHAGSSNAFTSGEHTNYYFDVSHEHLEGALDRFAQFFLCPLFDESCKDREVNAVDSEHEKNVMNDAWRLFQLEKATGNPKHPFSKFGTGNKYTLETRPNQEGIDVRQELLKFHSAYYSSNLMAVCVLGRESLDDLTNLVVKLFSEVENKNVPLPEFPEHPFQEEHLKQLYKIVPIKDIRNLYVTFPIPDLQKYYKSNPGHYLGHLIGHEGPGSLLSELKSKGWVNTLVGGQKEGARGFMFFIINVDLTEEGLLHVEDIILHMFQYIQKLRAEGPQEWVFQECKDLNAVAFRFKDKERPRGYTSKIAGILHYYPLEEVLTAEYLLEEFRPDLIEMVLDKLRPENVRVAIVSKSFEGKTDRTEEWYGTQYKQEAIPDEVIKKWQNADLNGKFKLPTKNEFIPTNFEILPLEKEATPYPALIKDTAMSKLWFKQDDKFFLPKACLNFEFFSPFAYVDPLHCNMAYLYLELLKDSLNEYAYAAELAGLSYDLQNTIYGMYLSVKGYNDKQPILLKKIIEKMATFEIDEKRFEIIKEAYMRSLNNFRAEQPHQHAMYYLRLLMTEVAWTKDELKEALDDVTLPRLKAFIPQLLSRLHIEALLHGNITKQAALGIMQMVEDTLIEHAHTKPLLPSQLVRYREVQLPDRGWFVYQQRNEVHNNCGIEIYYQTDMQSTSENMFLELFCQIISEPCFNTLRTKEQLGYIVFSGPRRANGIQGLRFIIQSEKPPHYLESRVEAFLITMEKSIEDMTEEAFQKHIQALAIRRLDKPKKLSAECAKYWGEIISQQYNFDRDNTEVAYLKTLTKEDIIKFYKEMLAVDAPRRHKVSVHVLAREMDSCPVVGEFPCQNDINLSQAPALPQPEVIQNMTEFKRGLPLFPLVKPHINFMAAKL
ASAP1 GAP inh: inhibitors of human ASAP1 ArfGAP activity. inhibition, % at 16.5 µM. Q9ULH1. 360,000 tested, 0.19% active. AID 624377. ASAP1-stimulated ARF1 GTP hydrolysis, GDP FP detection; in the data active means inhibition above about 25%
ARFGAP1 inh: inhibits rat ARF GTPase activating protein 1; AID 651572; Arfgap1-stimulated ARF1 GTP hydrolysis, GDP FP detection; Q62848; 360,000 tested, 0.26% active; inhibition, % at 16.5 µM;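 active means inhibition above a per-plate limit, mean inhibition of low control wells plus 3 SD, cut at about 25% in these data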
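System: truncated rat Arfgap1 GAP domain / Benchmarks: high control wells lacking Arfgap1, low control full reaction with DMSO / Times: compound-enzyme preincubation 20 min, reaction 120 min, detection 60 min, 25 °C / Repeats: one replicate per compound / Also added: human ARF1(Δ1-17)-GTP substrate / Measured by: Tracer-displacement fluorescence polarization with EDTA stop, 620/688 nm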
IDE cell activ: IDE (human) activation, cell-based; P14735; activation, % at 5.96 µM; HEK cells, FAbeta-B cleavage, fluorescence polarization; 0% vehicle, 100% cell-free pure enzyme wells; 340,000 tested, 0.073% active; AID 493087;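 active means activation above the mean of all tested compounds plus 3 SD, set per screening campaign, cut at about 17% in these data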
IDE inh confirm: confirmation of human insulin-degrading enzyme inhibitors in cells; shares compounds with IDE cell inh; HEK cells, FAbetaB cleavage, fluorescence polarization; inhibition, % at 5.59 µM; 1,200 tested, 51% active;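 active means mean inhibition across triplicate wells above the cutoff set by the earlier primary insulin-degrading enzyme screen, cut at about 16% in these data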
HEK293 tox: HEK cell cytotoxicity, counter-screen for IDE inhibitors. shares compounds with IDE cell inh. HEK293 cytotoxicity, ATP luminescence. inhibition, % at 5.59 µM. 1,200 tested, 28% active; in the data active means inhibition above about 22%
Of the large screens only hits and unclear results are named; the others gave an inactive call (follow-up assays come after a bar, where shown). Shown are actives, neighbours in structure and some others; about 1.2% of the full set was active somewhere.

COc1ccc(OCc2cc(C(=O)N3CCSCC3)no2)c(Cl)c1	IDE cell inh 18.4 | IDE inh confirm inactive | HEK293 tox inactive
Cc1ccc(NC(=O)Cn2sc3nc(C)cc(C)c3c2=O)c(Cl)c1	IDE cell inh 53.7 | IDE inh confirm inactive | HEK293 tox 26.6
Cc1cc(C)c2c(=O)n(CC(=O)Nc3ccc(Cl)cc3)sc2n1	IDE cell inh 46.1 | IDE inh confirm inactive | HEK293 tox 75.7
O=c1c2ccccc2sn1-c1ccccc1	IDE cell inh 64 | IDE inh confirm 32 | HEK293 tox 98
CCN1C(=O)c2cccc3c(S(=O)(=O)N(C(C)=O)c4ccc(OC(C)=O)cc4)ccc1c23	none
Cc1ccc(NC(=O)Cn2c(C)cc(C)c(C#N)c2=O)c(Cl)c1	none
O=C(O)c1cccc(-n2sc3ccccc3c2=O)c1	IDE cell inh 93 | IDE inh confirm 97 | HEK293 tox inactive
Cn1c(C(=O)NCC2CCCO2)cc2c(=O)n(C)c3ccccc3c21 (configuration not stated)	none
O=[N+]([O-])c1ccc2c(c1)C(N1CCOCC1)/C(=C/COc1ccc3ccccc3c1Br)O2 (configuration not stated)	none
CCOC(=O)c1cn(CC(=O)Nc2cccc(F)c2)nn1	none
CCN(CC)Cc1c(O)ccc2c(=O)c(-c3ccc(Cl)cc3)coc12	none
Cc1cc(C(=O)NCc2ccc(F)cc2)c2ccccc2n1	none
CCCc1c(C(=O)N/N=C/c2ccc(C)s2)nnn1-c1nonc1N	none
Cc1ccccc1-n1sc2cc(F)ccc2c1=O	IDE cell inh 72 | IDE inh confirm 17 | HEK293 tox 80
CC(=O)N(C1=C(Cl)C(=O)c2ccccc2C1=O)C1CCCCC1	IDE cell inh 49.8 | IDE inh confirm 63.6 | HEK293 tox 123.8
CC(C)Oc1ccc(S(=O)(=O)N2CCOCC2)cc1NC(=O)CC1CC2CCC1C2 (configuration not stated)	none (no result: PREPL inhibitor, IDE cell inh, IDE cell activ)
CN1/C(=C\C=C2/C(=O)Oc3ccccc3C2=O)C(C)(C)c2ccccc21	IDE cell inh 183.9 (no result: IDE cell activ) | IDE inh confirm 60.6 | HEK293 tox 23.2
O=C(c1cc(-c2ccc(Br)cc2)on1)N1CCc2ccccc2C1	none
N#C/C(=C\c1ccc(N2CCOCC2)o1)C(=O)NC1CCCCC1	IDE cell inh 46 | IDE inh confirm 48 | HEK293 tox inactive
COc1ccc(C(=O)/C=C/c2ccccc2)c(O)c1	none
Cc1cc(C)c2c(=O)n(CC(=O)Nc3cccc(F)c3)sc2n1	IDE cell inh 21.4 | IDE inh confirm inactive | HEK293 tox 113.4
CCCCCCn1c(=O)[nH]c2nc3cc(N)ccc3nc2c1=O	IDE cell inh 69 (no result: IDE cell activ) | IDE inh confirm 93 | HEK293 tox inactive
CC(=O)Nc1sc2c(c1-c1nc3ccccc3s1)CN(C(C)C)CC2	IDE cell inh 30.1 | IDE inh confirm inactive | HEK293 tox 95.1
CCOC(=O)C1=C(CSc2nc(CC)c(C)cc2C#N)OC(N)=C(C#N)C1c1ccc(OC)cc1 (configuration not stated)	IDE cell inh 22 | IDE inh confirm inactive | HEK293 tox inactive
O=S(=O)(c1ccc(NC2CCCc3ccccc32)nc1)N1CCOCC1 (configuration not stated)	IDE cell inh 19 | IDE inh confirm inactive | HEK293 tox inactive
Cc1cccc(N2CCN(C(=O)Cn3sc4nc(C)cc(C)c4c3=O)CC2C)c1 (configuration not stated)	IDE cell inh 41.1 (no result: ASAP1 GAP inh, ARFGAP1 inh) | IDE inh confirm inactive | HEK293 tox 76.5
CC(=O)Oc1ccc(/C=C2/Oc3ccccc3C2=O)cc1	IDE cell inh 27.5 | IDE inh confirm 65.6 | HEK293 tox inactive
C/C(=N\Nc1ncnc2sc(C)c(C)c12)c1ccccn1	IDE cell inh 47.8 | IDE inh confirm 35.7 | HEK293 tox 118.2
CCCCn1c2nc3ccccc3nc2c2c(=N)oc(C)nc21	none (no result: PREPL inhibitor, IDE cell inh)
COc1ccc2nc(Nc3sc4c(c3C(N)=O)CCCC4)sc2c1	IDE cell inh 19.6 | IDE inh confirm inactive | HEK293 tox inactive
Cc1csc2c(N3CCN(C(=O)Nc4ccc(Cl)c(Cl)c4)CC3)ncnc12	IDE cell inh 21 | IDE inh confirm inactive | HEK293 tox inactive
O=C(O)Cn1c2c(c3ccccc31)CSc1ccc(Cl)cc1-2	IDE cell inh 24 | IDE inh confirm inactive | HEK293 tox inactive
CCOC(=O)c1ccc(NS(=O)(=O)c2c(N)[nH]c(=O)[nH]c2=O)cc1	none
CCOC1=C/C(=C/c2c(N)n3nc(CC(=O)N4CCCCC4)sc3nc2=O)C=CC1=O	IDE cell inh 20.6 | IDE inh confirm 25.9 | HEK293 tox inactive
C[n+]1cc(C(=O)N2CCCCC2)ccc1/C=C/c1c[nH]c2ccccc12	IDE cell inh 27.4 | IDE inh confirm 39.8 | HEK293 tox inactive
Cc1cc(C)nc(SC(C)CNS(=O)(=O)c2ccccc2)n1 (configuration not stated)	none
CCOC(=O)N1CCN(C(=O)c2cccn3c(=O)c4cc(Br)ccc4nc23)CC1	none
CCOC(=O)c1cccnc1SCC(=O)Nc1ccc(C)cc1	none
CN(C)S(=O)(=O)c1cccc(-n2sc3ccccc3c2=O)c1	IDE cell inh 94 | IDE inh confirm 31 | HEK293 tox 52
C#CCOCCOCCOCCNc1nc(N2CCN(C(=O)[C@H]([C@@H](C)CC)n3cc([C@@H](N)CC(C)C)nn3)CC2)nc(N2CCN(C(=O)[C@H](Cc3ccc(O)cc3)n3cc([C@@H](N)C(C)CC)nn3)CC2)n1 (some centres not stated)	IDE cell inh 16.1 | IDE inh confirm inactive | HEK293 tox inactive
Cc1ccc(S(=O)(=O)N2C[C@H]3C(=O)C[C@@H](c4ccccc4)N(S(=O)(=O)c4ccccc4C)[C@H]3C[C@H]2c2ccccc2)cc1	none (no result: PREPL inhibitor, IDE cell inh, IDE cell activ)
Cc1ccc2nc(-c3ccc(SCC(=O)Nc4nnc(C)s4)nc3)[nH]c2c1	none
O=C(CCc1ccccc1)Nc1ccc(NC(=O)c2ccco2)cc1	none
Cc1[nH]n(-c2ccccc2)c(=S)c1C=NCCCN=Cc1c(C)[nH]n(-c2ccccc2)c1=S	IDE cell inh 32.3 | IDE inh confirm inactive | HEK293 tox 122.6
O=S(=O)(c1cccc(NC(=S)N2CCN(c3ccccc3)CC2)c1)C(F)F	IDE cell inh 19 | IDE inh confirm inactive | HEK293 tox inactive
CCOc1ccc2nc(NC(=O)c3cccc(N4C(=O)CCC4=O)c3)sc2c1	none (no result: PREPL inhibitor, IDE cell inh, IDE cell activ)
COc1ccccc1NC(=O)COC(=O)c1ccc(S(=O)(=O)N2CCCCCC2)cc1	none
